Where “and” joins values, the source holds several entries; their conditions need not be identical. Equal entries are not always repeated. Where two headings read alike, the source gives them in different places. Each block holds one compound with its values, some of them ahead of it. Where a SMILES comes first, the peptide text is derived from it. The star is where a group is joined. ClAc = O=C(CCl)*; NHOH = ON*
Assays:
rat PAM [1] = biological target: T1, rat PAM (Rattus norvegicus, UniProt P14925); experiment: Bifunctional rat PAM inhibition; assay type: biochemical
T1 sequence (P14925 36-715 isoform P14925-2 limits assumed): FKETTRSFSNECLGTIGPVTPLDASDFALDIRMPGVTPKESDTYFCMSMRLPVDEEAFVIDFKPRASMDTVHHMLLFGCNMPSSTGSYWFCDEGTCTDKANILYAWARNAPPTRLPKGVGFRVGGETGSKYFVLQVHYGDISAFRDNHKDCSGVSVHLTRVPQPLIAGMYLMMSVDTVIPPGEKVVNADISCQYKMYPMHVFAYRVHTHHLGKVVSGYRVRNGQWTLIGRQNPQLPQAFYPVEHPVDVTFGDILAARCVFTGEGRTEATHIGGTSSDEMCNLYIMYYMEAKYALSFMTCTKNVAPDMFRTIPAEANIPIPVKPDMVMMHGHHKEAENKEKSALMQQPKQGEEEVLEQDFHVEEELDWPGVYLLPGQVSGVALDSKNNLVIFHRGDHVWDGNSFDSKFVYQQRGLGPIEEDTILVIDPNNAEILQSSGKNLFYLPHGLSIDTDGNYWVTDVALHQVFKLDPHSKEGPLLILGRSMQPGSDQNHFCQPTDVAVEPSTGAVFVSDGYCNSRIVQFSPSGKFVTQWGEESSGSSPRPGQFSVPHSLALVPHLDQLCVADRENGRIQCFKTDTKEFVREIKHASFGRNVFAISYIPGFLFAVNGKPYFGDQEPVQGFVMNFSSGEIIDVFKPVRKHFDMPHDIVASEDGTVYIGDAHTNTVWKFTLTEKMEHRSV

PHM = settings: cited from earlier work; for Km: read-out: KM,app
rat PAM [2] = biological target: T1, rat PAM; experiment: Steady-state kinetics of rat bifunctional PAM substrates; settings: for (V/K)app as percent of the corresponding glycine substrate: D-alanine substrate vs. corresponding glycine substrate; for (V/K)app / Km: O2 consumption, 5.0 mM ascorbate, pH 6.0, 37 °C; for Km: read-out: KM,app; for Rel. (V/K)app: relative to hippuric acid = 1.0
B. germanica PHM = B. germanica PHM inhibition; assay type: biochemical, Blatella germanica; settings: for RatKi,s/InsectKi,s: ratio rat PAM Ki,s to B. germanica PHM Ki,s; for Ki: read-out: Ki,s vs. B. germanica PHM, N-dansyl-Tyr-Val-Gly amidation
DU 145 cells = experiment: Growth of human prostate DU 145 cells; assay type: cell-based; settings: for antiproliferative concentration relative to Ki,s for PHM: DU 145 cells vs. in vitro Ki,s
Summary of the method: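 DU 145 cells in EMEM (Earle's salts, 2 mM glutamine, 1.0 mM pyruvate, 0.1 mM amino acids, 10% FBS, penicillin/streptomycin). Grown to 80% confluency, trypsinized, seeded at 50,000 cells/well, adhered 24 h. Medium then replaced with or without test compound; 10 μM 4-HPR as positive control. Counted at 8, 24, 48, 72, 96 h: PBS wash, trypsin/EDTA detachment, Trypan blue, hemacytometer viable/non-viable count.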

PAL activity of rat PAM = PAL activity of rat PAM (Rattus norvegicus, UniProt P14925); experiment: Inhibition of PAL activity; assay type: biochemical; settings: read-out: inhibition of PAL activity
Summary of the method: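 Recombinant type A rat medullary thyroid carcinoma PAM (1.5–3.0 μg) started reactions at 37.0 °C. Buffer: 100 mM MES/NaOH pH 6.0, 30 mM NaCl, 1% ethanol, 0.001% Triton X-100. Substrate: 2.0 mM (R,S)-α-hydroxyhippuric acid, with 0 or 750 μM test compound. No-enzyme blank included. TFA quench at 20 min. Glyoxylate measured spectrophotometrically against a standard curve.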

[3] = Ki,s, rat PAM, absence of DMSO, competitive inhibition assumed

Compound: O=C(O)COC(=O)Nc1ccccc1 [compound 65, O-(Phenylcarbamoyl)glycolic acid]
Ki (rat PAM [1]; [3]): 54 ± 4 µM

Compound: N[C@@H](CCC(=O)N[C@@H](CS)C(=O)NCC(=O)O)C(=O)O [glutathione]
Km (PHM): 130 µM

Compound: C[C@@H](NC(=O)c1ccccc1)C(=O)O [compound 52, Benzoyl-D-alanine]
(V/K)app as percent of the corresponding glycine substrate (rat PAM [2]): 0.05–0.3%

Compound: CC(SC(=S)c1ccccc1)C(=O)O (racemic) [compound 66, S-(Thiobenzoyl)-(R,S)-thiolactic acid]
Ki (rat PAM [1]; [3]): 58 ± 9 µM

Compound: O=C(O)CSC(=S)Cc1ccccc1 [compound 60, S-(2-Phenylthioacetyl)thioglycolic acid]
Ki (rat PAM [1]; Ki,s, rat PAM, […] DMSO): 13 µM
Ki (rat PAM [1]; [3]): 7.9 ± 2.8 µM
RatKi,s/InsectKi,s (B. germanica PHM): 2.1
Ki (B. germanica PHM): 3.6 ± 0.6 µM
antiproliferative concentration relative to Ki,s for PHM (DU 145 cells): ~ 60 fold and 60–300 fold
concentration showing significant anti-proliferative effects (DU 145 cells; DU 145 cells, Fig. 2): > 500 µM

Compound: O=C(NCP(=O)(O)O)c1cccnc1 [compound 80, (Nicotinamidomethyl)phosphonic acid]
Ki (rat PAM [1]): > 75000 µM
inhibition of PHM (O2 consumption) (rat PAM [1]; 28 mM compound, 200 μM N-octanoylglycine as substrate): no inhibition

Compound: CC(C)C[C@H](NC(=O)[C@@H]1CCCN1)C(=O)NCC(=O)NO [compound 74, Pro-Leu-Gly hydroxamic acid] (H-Pro-Leu-Gly-{NHOH})
Ki (rat PAM [1]; [3]): 1000 µM

Compound: 2-Propylmercaptoacetylglycine [compound 29]
(V/K)app (rat PAM [2]): (8.2 ± 0.3) × 10^3 M^−1 s^−1
Km (rat PAM [2]): 220 ± 10 µM
Rel. (V/K)app (rat PAM [2]): 1.3

Compound: O=C(NO)c1ccccc1O [compound 71, Salicylhydroxamic acid]
Ki (rat PAM [1]; [3]): 300 ± 20 µM

Compound: methyl ester of N-dansyl-Tyr-Val-Gly
Ki (PHM; read-out: Ki,s, ref 20a): 54 µM

Compound: O=C(O)CNC(=O)c1ccccc1O [salicylurate]
Km (PHM; ref 23b): 860 µM

Compound: CCOC(=O)CSC(=S)c1ccc(C)cc1 [compound 70, S-(4-Methylthiobenzoyl)thioglycolic acid ethyl ester]
Ki (rat PAM [1]; [3]): 110 ± 10 µM

Compound: O=C(N[C@H](CO)C(=O)O)c1ccccc1 [compound 76, N-(Benzoyl)-D-serine]
Ki (rat PAM [1]; [3]): 1500 µM

Compound: O=C(O)CONC(=O)c1ccccc1 [compound 73, O-Benzamidoglycolic acid]
Ki (rat PAM [1]; [3]): 1000 µM

Compound: 2-Pyridylmercaptoacetylglycine [compound 47]
(V/K)app (rat PAM [2]): (8.3 ± 0.7) × 10^4 M^−1 s^−1
Km (rat PAM [2]): 36 ± 4 µM
Rel. (V/K)app (rat PAM [2]): 13

Compound: O=C(O)CSc1ccccc1 [compound 72, S-Phenylmercaptoacetic Acid]
Ki (rat PAM [1]; [3]): 380 ± 40 µM
RatKi,s/InsectKi,s (B. germanica PHM): 6.9
Ki (B. germanica PHM): 56 ± 6 µM

Compound: O=C(O)CNCc1ccccc1 [compound 79, N-Benzylglycine]
Ki (rat PAM [1]; [3]): 18000 µM

Compound: O=C(O)CCSC(=S)Nc1ccccc1 [compound 56, S-(Phenylthiocarbamoyl)-3-mercaptopropionic acid]
Ki (rat PAM [1]; [3]): 2.6 ± 0.7 µM
RatKi,s/InsectKi,s (B. germanica PHM): 0.47
Ki (B. germanica PHM): 5.5 ± 0.8 µM

Compound: O=C(NC(CSC(=O)c1ccccc1)C(=O)O)c1ccccc1 (stereo in doubt) [compound 68, N,S-Dibenzoyl-L-cysteine]
Ki (rat PAM [1]; [3]): 69 ± 7 µM

Compound: O=C(O)CNC(=O)CNC(=O)CCl [compound 34, Chloroacetyl-Gly-Gly] (ClAc-Gly-Gly-OH)
(V/K)app (rat PAM [2]): (2.1± 0.1) × 10^4 M^−1 s^−1
Km (rat PAM [2]): 420 ± 30 µM

Compound: O=C(O)CNC(=O)CCCCCCCc1ccccc1 [compound 46, 8-Phenyloctanoylglycine]
(V/K)app lower than that of 6-phenylhexanoylglycine 50 (rat PAM [2]): ~ 2.5 fold

Compound: O=C(O)CNC(=O)CCCCCc1ccccc1 [compound 50, 6-Phenylhexanoylglycine]
increase of (V/K)app over hippurate 1 (rat PAM [2]): ~ 30 fold
ratio of (V/K)app to that of 3-(2-furyl)acryloylglycine 26 (rat PAM [2]): about 70

Compound: CC1=C(/C=C/C(C)=C/C=C/C(C)=C/C(=O)Nc2ccc(O)cc2)C(C)(C)CCC1 [4-HPR, N-(4-hydroxyphenyl) retinamide, reference compound]
effect on cell growth (positive control) (DU 145 cells; DU 145 cells, 10 μM, 48 hr): completely eliminates cell growth

Further lines, with some results ahead:

Ki (rat PAM [1]; Ki,s, rat PAM, […] DMSO): 110 ± 20 µM
Compound: O=C(O)CNC(=S)Nc1ccccc1 [compound 69, N-Phenylthiohydantoic acid]

Ki (rat PAM [1]; [3]): 7.2 ± 0.9 µM
Compound: CC(NC(=S)c1ccccc1)C(=O)O (stereo not drawn) [compound 59, N-(Thiobenzoyl)-(D,L)-alanine]

Ki (rat PAM [1]; [3]): 0.54 ± 0.05 µM
Compound: CCCCCCCCCCCC(=S)SCC(=O)O [compound 55, S-(Thiolauroyl)thioglycolic acid]

Ki (rat PAM [1]; Ki,s, rat PAM, […] DMSO): 30 µM
Ki (rat PAM [1]; [3]): 9.4 ± 0.8 µM
Ki (B. germanica PHM): 0.87 ± 0.11 µM
Compound: O=C(O)CSC(=S)CCc1ccccc1 [compound 62, S-(3-Phenylthiopropionyl)thioglycolic acid]
RatKi,s/InsectKi,s (B. germanica PHM): 11

Ki (rat PAM [1]; [3]): 3.5 ± 0.4 µM
Ki (B. germanica PHM): 14 ± 1 µM
Compound: Cc1ccc(C(=S)SCC(=O)O)cc1 [compound 57, S-(4-Methylthiobenzoyl)thioglycolic acid]
RatKi,s/InsectKi,s (B. germanica PHM): 0.25
antiproliferative concentration relative to Ki,s for PHM (DU 145 cells): 60–300 fold

Ki (rat PAM [1]; [3]): 7900 µM
Compound: NCC(=O)NNC(=O)OCc1ccccc1 [compound 78, (CBZ-hydrazido)glycine]

(V/K)app (rat PAM [2]): (2.5 ± 0.1) × 10^3 M^−1 s^−1
Compound: 3-Indolylacetylglycine [compound 24]

(V/K)app as percent of the corresponding glycine substrate (rat PAM [2]): 0.05–0.3%
Compound: CC(=O)N[C@H](C)C(=O)O [compound 51, Acetyl-D-alanine]

Ki (rat PAM [1]; Ki,s, rat PAM, […] DMSO): 49 µM
Ki (rat PAM [1]; [3]): 39 ± 5 µM
Ki (B. germanica PHM): 92 ± 10 µM
Compound: O=C(O)CSC(=S)c1ccccc1 [compound 64, S-(Thiobenzoyl)thioglycolic acid]

Ki (rat PAM [1]; [3]): 8.6 ± 1.4 µM
Ki (B. germanica PHM): 5.4 ± 0.3 µM
inhibition at 750 µM (PAL activity of rat PAM): ~40%
Compound: O=C(O)CSC(=S)Nc1ccccc1 [compound 61, S-(Phenylthiocarbamoyl)thioglycolic acid]
RatKi,s/InsectKi,s (B. germanica PHM): 1.6

Ki (rat PAM [1]; [3]): 5.7 ± 0.4 µM
Compound: CC(C#N)(CCC(=O)O)SC(=S)c1ccccc1 (stereo not drawn) [compound 58, S-(Thiobenzoyl)-4-mercapto-4-cyanopentanoic acid]

Ki (rat PAM [1]; [3]): 1400 µM
Compound: O=C(NCC[C@H](O)C(=O)O)OCc1ccccc1 [compound 75, (S)-N-CBZ-4-amino-2-hydroxybutyric acid]

(V/K)app as percent of the corresponding glycine substrate (rat PAM [2]): 0.05–0.3%
Compound: C[C@@H](NC(=O)OCc1ccccc1)C(=O)O [compound 53, CBZ-D-alanine]
